Assay results: ChEMBL document CHEMBL4814034, “Discovery of N-amido-phenylsulfonamide derivatives as novel microsomal prostaglandin E2 synthase-1 (mPGES-1) inhibitors” (Bioorg Med Chem Lett, 2021)
pIC50: −log10 of the molar value.

Legend:
A549 = test: Cytotoxicity against human A549 cells assessed as cell viability incubated for 24 hrs in presence of IL-1beta by MTT assay; assay type: cell-based; details: a549, 24 h
Procedure, shortened: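 A549 cells exposed to compounds at 1 µM with interleukin-1β (1 ng/mL) for 24 h; viability read by MTT assay.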

Prostaglandin E synthase [1] = biological target: T1, Prostaglandin E synthase (Mus musculus, UniProt Q9JM51); test: Inhibition of mPGES-1 in mouse RAW264.7 cells assessed as reduction in LPS-stimulated PGE2 production; assay type: cell-based
T1 sequence (Q9JM51 whole entry): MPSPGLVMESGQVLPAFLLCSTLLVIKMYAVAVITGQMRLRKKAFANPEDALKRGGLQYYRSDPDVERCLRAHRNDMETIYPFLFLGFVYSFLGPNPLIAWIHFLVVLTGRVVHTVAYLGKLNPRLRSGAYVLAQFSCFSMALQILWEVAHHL

[2] = Stability in rat plasma assessed as parent compound remaining at 10 uM after 30 mins by UPLC-MS analysis; assay type: ADME, cell-free; details: read-out: Stabilty
Procedure, shortened: (§1)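 Compounds at 10 µM incubated in human or rat plasma; % remaining after 30 min reported.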

[3] = Selectivity index, ratio of IC50 for inhibition of mPGES-1 in human A549 cells assessed as reduction in IL-1beta stimulated PGI2 production to IC50 for inhibition of mPGES-1 in human A549 cells assessed as reduction in IL-1 beta stimulated PGE2 production
CYP2C19 = CYP2C19 (Homo sapiens, UniProt P33261); test: Inhibition of CYP2C19 in human liver microsomes assessed as enzyme remaining activity at 10 uM using mephenytoin as substrate incubated for 20 mins in presence of NADPH by LC-MS/MS analysis relative to control; assay type: ADME; details: probe mephenytoin, read-out: Activity
Procedure, shortened: (§2)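 CYP1A2, 2C9, 2C19, 2D6 and 3A4 activities measured with each compound at 10 µM; result given as % of control activity.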

[4] = Stability in human plasma assessed as parent compound remaining at 10 uM after 30 mins by UPLC-MS analysis; assay type: ADME, cell-free; details: read-out: Stabilty; procedure, shortened: as §1
Prostaglandin E synthase [5] = biological target: T2, Prostaglandin E synthase (Homo sapiens, UniProt O14684); test: Inhibition of mPGES-1 activity in IL-1beta stimulated human A549 cells by cell-free assay
T2 sequence (O14684 whole entry): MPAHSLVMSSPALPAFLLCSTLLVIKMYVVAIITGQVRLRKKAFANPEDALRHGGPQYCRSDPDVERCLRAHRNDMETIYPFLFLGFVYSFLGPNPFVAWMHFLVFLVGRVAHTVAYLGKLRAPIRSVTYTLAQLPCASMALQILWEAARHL
Procedure, shortened: (§3)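 Cell-free mPGES-1 assay using microsomal preparation from IL-1β-stimulated A549 cells. Preincubated with compounds or DMSO vehicle for 15 min on ice, then reacted 1 min with substrate. PGE2 production measured by EIA kit. Remaining activity expressed as % of control, mean ± SDs (n = 3).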

CYP3A4 = CYP3A4 (Homo sapiens, UniProt P08684); test: Inhibition of CYP3A4 in human liver microsomes assessed as enzyme remaining activity at 10 uM using testosterone as substrate incubated for 20 mins in presence of NADPH by LC-MS/MS analysis relative to control; assay type: ADME; details: probe testosterone, read-out: Activity; procedure, shortened: as §2
[6] = Metabolic stability in mouse liver microsomes assessed as parent compound remaining at 1 uM incubated for 30 mins in presence of NADPH by LC-MS/MS analysis; assay type: ADME, Microsome; details: read-out: Stabilty
Procedure, shortened: (§4)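 Single-point metabolic stability in mouse, rat, dog and human liver microsomes. Compound at 1.0 µM incubated with 1.0 mg/mL protein at 37 °C for 30 min; % parent remaining reported.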

Prostaglandin E synthase [7] = biological target: T2, Prostaglandin E synthase; test: Inhibition of mPGES-1 in human A549 cells assessed as reduction in IL-1beta stimulated PGE2 production incubated for 24 hrs by EIA; assay type: cell-based
CYP1A2 = biological target: T3, CYP1A2 (Homo sapiens, UniProt P05177); test: Inhibition of CYP1A2 in human liver microsomes assessed as enzyme remaining activity at 10 uM using phenacetin as substrate incubated for 20 mins in presence of NADPH by LC-MS/MS analysis relative to control; assay type: ADME; details: probe phenacetin, read-out: Activity; procedure, shortened: as §2
T3 sequence (P05177 whole entry): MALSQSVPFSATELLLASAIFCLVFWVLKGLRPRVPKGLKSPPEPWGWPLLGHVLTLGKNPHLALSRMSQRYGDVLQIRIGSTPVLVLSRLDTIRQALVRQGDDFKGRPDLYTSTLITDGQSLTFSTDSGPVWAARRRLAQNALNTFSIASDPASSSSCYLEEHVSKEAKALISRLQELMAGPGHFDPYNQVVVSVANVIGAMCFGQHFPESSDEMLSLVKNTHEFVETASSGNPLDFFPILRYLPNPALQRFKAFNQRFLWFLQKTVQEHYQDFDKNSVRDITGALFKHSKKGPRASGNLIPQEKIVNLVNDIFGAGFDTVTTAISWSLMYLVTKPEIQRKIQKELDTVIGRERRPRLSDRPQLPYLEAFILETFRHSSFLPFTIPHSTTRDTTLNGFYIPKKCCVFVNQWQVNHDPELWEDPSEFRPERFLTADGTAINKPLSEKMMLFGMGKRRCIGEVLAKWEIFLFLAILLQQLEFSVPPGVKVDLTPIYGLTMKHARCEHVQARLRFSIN

[8] = Metabolic stability in human liver microsomes assessed as parent compound remaining at 1 uM incubated for 30 mins in presence of NADPH by LC-MS/MS analysis; assay type: ADME, Microsome; details: read-out: Stabilty; procedure, shortened: as §4
[9] = Metabolic stability in rat liver microsomes assessed as parent compound remaining at 1 uM incubated for 30 mins in presence of NADPH by LC-MS/MS analysis; assay type: ADME, Microsome; details: read-out: Stabilty; procedure, shortened: as §4
CYP2C9 = CYP2C9 (Homo sapiens, UniProt P11712); test: Inhibition of CYP2C9 in human liver microsomes assessed as enzyme remaining activity at 10 uM using diclofenac as substrate incubated for 20 mins in presence of NADPH by LC-MS/MS analysis relative to control; assay type: ADME; details: probe diclofenac, read-out: Activity; procedure, shortened: as §2
CYP2D6 = CYP2D6 (Homo sapiens, UniProt P10635); test: Inhibition of CYP2D6 in human liver microsomes assessed as enzyme remaining activity at 10 uM using bufuralol as substrate incubated for 20 mins in presence of NADPH by LC-MS/MS analysis relative to control; assay type: ADME; details: probe bufuralol, read-out: Activity; procedure, shortened: as §2
[10] = Metabolic stability in dog liver microsomes assessed as parent compound remaining at 1 uM incubated for 30 mins in presence of NADPH by LC-MS/MS analysis; assay type: ADME, Canis lupus familiaris, Microsome; details: read-out: Stabilty; procedure, shortened: as §4
[11] = biological target: Voltage-gated inwardly rectifying potassium channel KCNH2 (Homo sapiens, UniProt Q12809); test: Binding affinity to human ERG
Prostaglandin E synthase [12] = biological target: T2, Prostaglandin E synthase; test: Inhibition of mPGES-1 activity in IL-1beta stimulated human A549 cells microsomes assessed as reduction in PGE2 production preincubated for 15 mins followed by PGH2 addition and measured after 1 mins by EIA; design: species or system Microsome; procedure, shortened: as §3
[13] = biological target: T4, Prostaglandin E synthase (Homo sapiens) (UniProt O14684); test: Potency index, ratio of MK886 IC50 to test compound IC50 for inhibition of mPGES-1 in human A549 cells microsomes; details: Microsome
T4 sequence (whole entry): T2 sequence (O14684 whole entry)

Voltage-gated inwardly rectifying potassium channel KCNH2, sequence (Q12809 whole entry): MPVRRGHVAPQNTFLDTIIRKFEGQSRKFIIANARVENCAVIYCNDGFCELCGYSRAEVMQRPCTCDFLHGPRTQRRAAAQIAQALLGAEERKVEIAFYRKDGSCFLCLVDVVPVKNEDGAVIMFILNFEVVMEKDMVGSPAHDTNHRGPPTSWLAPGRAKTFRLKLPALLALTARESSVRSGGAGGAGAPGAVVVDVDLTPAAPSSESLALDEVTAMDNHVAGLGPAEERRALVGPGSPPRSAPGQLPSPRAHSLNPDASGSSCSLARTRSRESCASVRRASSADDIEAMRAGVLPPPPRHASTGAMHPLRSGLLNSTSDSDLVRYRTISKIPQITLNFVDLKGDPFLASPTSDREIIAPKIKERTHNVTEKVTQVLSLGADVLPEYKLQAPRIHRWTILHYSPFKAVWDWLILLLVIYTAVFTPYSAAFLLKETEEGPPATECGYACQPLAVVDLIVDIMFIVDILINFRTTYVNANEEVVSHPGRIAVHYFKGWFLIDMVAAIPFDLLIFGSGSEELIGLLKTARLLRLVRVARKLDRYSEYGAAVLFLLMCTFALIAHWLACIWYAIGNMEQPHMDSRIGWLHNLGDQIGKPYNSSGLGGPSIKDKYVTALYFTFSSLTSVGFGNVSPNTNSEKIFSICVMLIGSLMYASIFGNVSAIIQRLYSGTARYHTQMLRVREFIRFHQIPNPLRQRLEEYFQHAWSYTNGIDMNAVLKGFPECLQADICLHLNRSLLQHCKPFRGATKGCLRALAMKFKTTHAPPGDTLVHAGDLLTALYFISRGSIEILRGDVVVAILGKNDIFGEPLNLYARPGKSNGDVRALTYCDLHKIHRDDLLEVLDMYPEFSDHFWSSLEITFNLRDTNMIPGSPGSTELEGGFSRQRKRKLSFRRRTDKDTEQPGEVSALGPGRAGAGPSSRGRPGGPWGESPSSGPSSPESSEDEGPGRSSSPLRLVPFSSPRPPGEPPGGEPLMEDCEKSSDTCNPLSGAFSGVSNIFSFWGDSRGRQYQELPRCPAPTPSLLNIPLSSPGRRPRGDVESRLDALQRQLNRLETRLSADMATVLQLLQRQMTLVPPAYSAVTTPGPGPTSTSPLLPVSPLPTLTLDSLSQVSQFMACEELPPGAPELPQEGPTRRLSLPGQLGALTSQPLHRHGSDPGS
CYP3A4, sequence (P08684 whole entry): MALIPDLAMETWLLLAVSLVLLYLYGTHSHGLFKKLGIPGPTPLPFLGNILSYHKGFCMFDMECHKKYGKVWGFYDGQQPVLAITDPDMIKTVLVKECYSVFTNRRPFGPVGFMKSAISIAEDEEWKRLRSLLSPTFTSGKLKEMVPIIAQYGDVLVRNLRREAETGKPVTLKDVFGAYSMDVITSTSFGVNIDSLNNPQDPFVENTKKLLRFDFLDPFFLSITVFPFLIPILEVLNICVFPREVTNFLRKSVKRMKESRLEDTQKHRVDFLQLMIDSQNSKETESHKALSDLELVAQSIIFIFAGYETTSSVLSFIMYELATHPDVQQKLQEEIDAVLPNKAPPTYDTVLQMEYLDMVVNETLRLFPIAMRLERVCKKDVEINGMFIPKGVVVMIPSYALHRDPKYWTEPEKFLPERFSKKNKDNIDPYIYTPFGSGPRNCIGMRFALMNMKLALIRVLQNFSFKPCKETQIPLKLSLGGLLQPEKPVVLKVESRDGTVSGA
CYP2C19, sequence (P33261 whole entry): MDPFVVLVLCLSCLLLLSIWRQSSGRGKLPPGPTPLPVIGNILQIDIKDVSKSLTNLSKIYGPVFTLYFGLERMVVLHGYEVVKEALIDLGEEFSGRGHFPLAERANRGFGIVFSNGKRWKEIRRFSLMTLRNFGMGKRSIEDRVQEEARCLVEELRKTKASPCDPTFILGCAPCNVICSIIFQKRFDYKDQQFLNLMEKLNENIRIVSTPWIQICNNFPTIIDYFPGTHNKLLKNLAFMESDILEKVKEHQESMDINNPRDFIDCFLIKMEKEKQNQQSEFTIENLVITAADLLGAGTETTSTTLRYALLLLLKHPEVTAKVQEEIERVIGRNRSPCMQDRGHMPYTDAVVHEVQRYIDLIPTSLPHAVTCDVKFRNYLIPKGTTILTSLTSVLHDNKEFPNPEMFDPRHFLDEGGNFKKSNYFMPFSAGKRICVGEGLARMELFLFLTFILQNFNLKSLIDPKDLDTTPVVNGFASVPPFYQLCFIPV
CYP2C9, sequence (P11712 whole entry): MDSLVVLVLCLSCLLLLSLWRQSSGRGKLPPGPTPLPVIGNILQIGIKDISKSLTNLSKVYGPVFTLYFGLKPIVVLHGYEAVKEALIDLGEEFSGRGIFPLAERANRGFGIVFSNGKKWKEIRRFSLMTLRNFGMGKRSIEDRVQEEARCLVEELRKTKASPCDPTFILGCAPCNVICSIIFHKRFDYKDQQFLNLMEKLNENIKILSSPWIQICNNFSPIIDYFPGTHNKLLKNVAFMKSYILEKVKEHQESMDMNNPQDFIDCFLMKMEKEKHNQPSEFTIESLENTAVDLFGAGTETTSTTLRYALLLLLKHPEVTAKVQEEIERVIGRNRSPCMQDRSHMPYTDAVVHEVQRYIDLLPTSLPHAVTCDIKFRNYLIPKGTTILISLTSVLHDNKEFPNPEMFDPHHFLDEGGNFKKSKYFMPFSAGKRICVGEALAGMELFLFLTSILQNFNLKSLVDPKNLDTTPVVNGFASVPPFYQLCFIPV
CYP2D6, sequence (P10635 whole entry): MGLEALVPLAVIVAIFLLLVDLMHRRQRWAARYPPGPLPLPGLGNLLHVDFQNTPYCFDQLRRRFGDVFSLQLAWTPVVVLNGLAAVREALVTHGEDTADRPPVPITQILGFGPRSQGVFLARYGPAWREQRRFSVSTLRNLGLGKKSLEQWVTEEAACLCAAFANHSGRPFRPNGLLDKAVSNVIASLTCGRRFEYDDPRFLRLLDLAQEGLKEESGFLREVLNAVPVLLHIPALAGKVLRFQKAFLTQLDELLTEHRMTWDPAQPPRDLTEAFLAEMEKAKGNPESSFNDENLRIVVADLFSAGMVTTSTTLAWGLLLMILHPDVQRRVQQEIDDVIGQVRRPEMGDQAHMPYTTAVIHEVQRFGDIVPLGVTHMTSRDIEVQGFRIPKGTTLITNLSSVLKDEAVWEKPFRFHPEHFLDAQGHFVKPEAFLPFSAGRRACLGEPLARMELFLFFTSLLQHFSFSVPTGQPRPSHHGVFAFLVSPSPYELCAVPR

Row | Structure (SMILES) | pIC50 (Prostaglandin E synthase [1]) | remaining at 0.5 h, 10 µM [2] [%] | activity at 20 min, 10 µM (CYP2C19) [%] | remaining at 0.5 h, 10 µM [4] [%] | pIC50 (Prostaglandin E synthase [5]) | activity at 20 min, 10 µM (CYP3A4) [%] | remaining at 0.5 h, 1 µM [6] [%] | pIC50 (Prostaglandin E synthase [7]) | activity at 20 min, 10 µM (CYP1A2) [%] | remaining at 0.5 h, 1 µM [8] [%] | remaining at 0.5 h, 1 µM [9] [%] | activity at 20 min, 10 µM (CYP2C9) [%] | activity at 20 min, 10 µM (CYP2D6) [%] | remaining at 0.5 h, 1 µM [10] [%] | pIC50 (Prostaglandin E synthase [12]) | Activity (A549) [µM] | Ratio IC50 [3] | pIC50 [11] | Ratio IC50 [13]
1 | O=C(Nc1ccc(OCCCCc2ccccc2)cc1)N(Cc1ccccc1)S(=O)(=O)c1ccc(Cl)cc1 |  | 1.3 | 8.7 | 45 |  | 92.5 | 79 | 6.62 | 69.4 | > 100 | 74.5 | 99.9 | 98.8 | 86.4 | 6.31 | > 1 | 4 | < 5.00 | 8
2 | CC(C)c1ccc2c(c1)c(SC(C)(C)C)c(CC(C)(C)C(=O)O)n2Cc1ccc(Cl)cc1 |  |  |  |  |  |  |  |  |  |  |  |  |  |  |  | > 1 |  |  | 
3 | O=C(Nc1ccc(OCc2ccccc2)cc1)N(Cc1ccccc1)S(=O)(=O)c1ccc(Cl)cc1 |  |  |  |  |  |  |  | 6.21 |  |  |  |  |  |  | < 4.52 | > 1 |  |  | 

More lines, main results first:

Row | pIC50 (Prostaglandin E synthase [1]) | remaining at 0.5 h, 10 µM [2] [%] | activity at 20 min, 10 µM (CYP2C19) [%] | remaining at 0.5 h, 10 µM [4] [%] | pIC50 (Prostaglandin E synthase [5]) | activity at 20 min, 10 µM (CYP3A4) [%] | remaining at 0.5 h, 1 µM [6] [%] | pIC50 (Prostaglandin E synthase [7]) | activity at 20 min, 10 µM (CYP1A2) [%] | remaining at 0.5 h, 1 µM [8] [%] | remaining at 0.5 h, 1 µM [9] [%] | activity at 20 min, 10 µM (CYP2C9) [%] | activity at 20 min, 10 µM (CYP2D6) [%] | remaining at 0.5 h, 1 µM [10] [%] | pIC50 (Prostaglandin E synthase [12]) | Structure (SMILES) | Activity (A549) [µM] | Ratio IC50 [3] | pIC50 [11] | Ratio IC50 [13]
4 | 6.47 | 2.1 | 56.9 | > 100 | 5.13 | > 100 | 53.4 | 6.80 | 99.4 | 44.9 | 44.1 | 97 | > 100 | 37.7 |  | O=C(Oc1ccc(OCc2ccccc2)cc1)N(Cc1ccccc1)S(=O)(=O)c1ccc(Cl)cc1 | > 1 | 8 | 5.28 | 
5 |  |  |  |  |  |  |  | 6.82 |  |  |  |  |  |  | < 4.52 | O=C(Oc1ccc(OCc2ccccc2)cc1)N(Nc1cccc(Cl)c1)S(=O)(=O)c1ccc(Cl)cc1 | > 1 |  |  | 
6 | 7.22 | < 1 | 77.9 | < 1 |  | 73.6 | 42.2 | 6.72 | 75.7 | 66.6 | 16.3 | 88.4 | 57.1 | 48.5 | 6.21 | O=C(Oc1ccc(OCc2ccccc2)cc1)N(Nc1ccccc1)S(=O)(=O)c1ccc(Cl)cc1 | > 1 |  | 5.02 | 
